Screens from PubChem BioAssay.
Only some compounds are listed: those with a hit (about 3.8% of all), similar ones and a draw of the others.
MrgX1 antag: blocks BAM8-22 activation of human MrgX1 receptor; 310,000 compounds, 1.3% hits; MRGX1-HEK293 calcium flux, Fluo-4, BAM8-22 antagonism; active compounds read low; B-score at 10 µM; Q96LB2;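 active = calcium-response B-score plate-corrected more than 3 library SD below zero, starting fluorescence within 5 deviations, no agonist response on first addition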;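 also: peak minus trough fluorescence over baseline after final BAM8-22 challenge near maximal dose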
Target sequence (Q96LB2 whole entry, looked up): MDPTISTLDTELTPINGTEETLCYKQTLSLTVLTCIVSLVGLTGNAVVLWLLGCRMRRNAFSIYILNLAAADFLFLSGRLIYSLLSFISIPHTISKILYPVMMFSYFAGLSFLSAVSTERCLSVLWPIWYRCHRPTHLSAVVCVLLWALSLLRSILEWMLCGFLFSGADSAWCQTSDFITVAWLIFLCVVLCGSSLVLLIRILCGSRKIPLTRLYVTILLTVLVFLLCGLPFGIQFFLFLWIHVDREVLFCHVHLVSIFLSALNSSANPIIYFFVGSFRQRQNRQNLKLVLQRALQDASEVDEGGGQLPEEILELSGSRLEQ
Hep lipid drop: hepatic lipid droplet formation modulation | 240,000 compounds, 0.4% hits | inhibition, % at 6.5 µM | AID 1656 | AML12 mouse hepatocytes, oleate lipid droplets, BODIPY imaging;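 active = lipid droplet intensity inhibited by at least 50%, with more than 500 cells counted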
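Material – AML12 mouse liver cells · Also added – oleate loading, 100 µM · Compound dosing – 6.5 µM single-point dosing · Times – overnight treatment with compound plus oleate · Measured by – fluorescence imaging, 20x objective, two fields per well · Read-out – percent inhibition of filter-corrected integrated lipid droplet intensity per well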
RGS4 block: inhibitors of human RGS4. P49798. HEK293 M3R/RGS4 inducible, Fluo-4 calcium flux; active compounds read high; triggered by carbachol at its EC20. B-score at 10 µM. 310,000 compounds, 0.45% hits;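 active = B-score, a plate-corrected calcium signal, over three deviations above library mean, with baseline fluorescence within five deviations of library mean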;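 also: RGS4 expression induced by doxycycline in cells with stable M3 receptor; B-score is computed from the integrated fluorescence ratio over baseline after carbachol; higher B-score means a larger calcium signal and so more RGS4 inhibition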
Target sequence (P49798 whole entry, looked up): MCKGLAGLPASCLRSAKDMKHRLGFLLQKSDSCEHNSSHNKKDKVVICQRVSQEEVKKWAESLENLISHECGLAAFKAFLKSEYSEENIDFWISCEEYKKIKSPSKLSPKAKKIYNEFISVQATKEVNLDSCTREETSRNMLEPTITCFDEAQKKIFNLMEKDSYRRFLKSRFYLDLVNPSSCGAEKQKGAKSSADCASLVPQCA
MrgX1 agonist: agonists of human MrgX1 receptor | Q96LB2 | MrgX1-HEK293 cells, Fluo-4 calcium fluorescence, agonist mode; active compounds read high | B-score at 10 µM | 310,000 compounds, 0.44% hits;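 active = calcium response B-score plate-corrected fluorescence ratio at least 3 library SD, with starting fluorescence B-score inside 5 SD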
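Assay system: MrgX1-expressing HEK293 cells / Amount: fifteen thousand cells per well / Doses: test compound in the initial addition of three / Timing: cells plated overnight, dye loaded 0.5 h 37 °C, 0.5 h room temperature / Technique: kinetic calcium dye fluorescence, Fluo-4 NW / Control set: positive and negative controls per plate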
RGS4 act: RGS4 potentiation or activation | HEK293 M3R/inducible RGS4, carbachol calcium flux Fluo4; active compounds read low | B-score at 10 µM | 310,000 compounds, 0.92% hits;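 active = B-score of the integrated calcium signal more than 4 SD below the library mean, with starting fluorescence not abnormally high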;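 also: negative B-score means reduced calcium response which marks RGS4 activation or potentiation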
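test system = HEK293 cells with stable M3R and inducible RGS4 | schedule = recording 10 s baseline at 1 Hz, 100 s post-agonist | technique = Fluo4-AM (2 µM) calcium-flux fluorescence, kinetic read | measure = Agonist-evoked peak-minus-minimum fluorescence over baseline, integrated ratio, B score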
MrgX1 PAM: human MrgX1 positive allosteric modulation, primary screen | Q96LB2 | MrgX1-HEK293, Fluo-4 calcium flux, FDSS; active compounds read high | B-score at 10 µM | 310,000 compounds, 0.63% hits;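 active = plate-corrected calcium response at least 3 library SD above typical, normal starting fluorescence, not activating the receptor alone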;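 also: compound read alongside a low EC10 to EC30 dose of BAM8-22 agonist; peak minus trough fluorescence over baseline measured at the second addition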
MrgX1 ant reconf: human MrgX1 receptor antagonism, re-confirmation screen; shares compounds with MrgX1 antag; MrgX1-HEK293, BAM8-22 calcium flux, Fluo-4; active compounds read low; remaining BAM8-22 calcium response % of control (active compounds read low), % at 10 µM; 2,300 compounds, 19% hits;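 active = remaining agonist calcium response no higher than 100% minus 3 SD of agonist-only control wells, with starting fluorescence near control levels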;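 also: agonist BAM8-22 given at a near maximal EC90 to ECmax level; peak minus minimum fluorescence divided by baseline after agonist addition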
HEK293 Ca flux: counter-screen for MrgX1 antagonists: effect in parental HEK293 cells; shares compounds with MrgX1 antag; Fluo-4 calcium fluorescence, FDSS; fluorescence ratio F(max-min)/F0 at 10 µM; 4,000 compounds, 2% hits;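 active = duplicate-averaged calcium fluorescence ratio at least three times the standard deviation of buffer wells, a nonspecific response in parental cells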
HEK293 Ca counter: activity in parental HEK293 cells without MrgX1; shares compounds with MrgX1 antag; parental HEK293 calcium flux, Fluo-4 fluorescence ratio; active compounds read high; fluorescence ratio F(max-min)/F0 at 10 µM; 4,000 compounds, 0.4% hits;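 active = calcium fluorescence ratio, averaged over duplicates, at least 3 SD of the buffer-well ratio, meaning a nonspecific response in receptor-free cells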;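 also: untransfected parental HEK293 lacking MrgX1 used as counterscreen for MrgX1 allosteric activators; fluorescence change taken during the second addition on a kinetic imager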
HEK293 Ca cntr2: activity in parental HEK293 cells lacking MrgX1 receptor; shares compounds with MrgX1 antag; Fluo-4 calcium fluorescence (FDSS); active compounds read high; fluorescence ratio F(max-min)/F0 at 10 µM; 4,000 compounds, 8.7% hits; AID 624115;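 active = calcium fluorescence ratio at least three times the spread of buffer wells, meaning a non-specific response in parental cells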
Large screens that a line does not name were inactive (follow-up assays come after a bar, where shown).

S=C(NCc1ccco1)N1CCN(c2ccccn2)CC1	none
CCCn1c(N2CCN(C(=O)N3CCCCC3)CC2)nc2ccccc21	MrgX1 antag -6.2 (no result: Hep lipid drop) | MrgX1 ant reconf inactive | HEK293 Ca flux inactive | HEK293 Ca counter inactive | HEK293 Ca cntr2 inactive
O=C(COC(=O)Cc1c(F)cccc1Cl)Nc1nnc(-c2ccccc2)o1	none (no result: Hep lipid drop)
COc1cccc(C(=O)Nc2cccc(C(C)=O)c2)c1	MrgX1 antag -8 | MrgX1 ant reconf inactive | HEK293 Ca flux inactive | HEK293 Ca counter inactive | HEK293 Ca cntr2 inactive
CC(=O)Nc1ccc(S(=O)(=O)NNC(=O)c2cccc(Cl)c2)cc1	none
CN(Cc1ccccc1)C(=O)COc1cccnc1[N+](=O)[O-]	none
Cc1ccc2c(Cl)c(C(=O)NCC3CCCO3)sc2c1 (stereo not drawn)	MrgX1 antag -4.56 (no result: Hep lipid drop) | MrgX1 ant reconf inactive | HEK293 Ca flux inactive | HEK293 Ca counter inactive | HEK293 Ca cntr2 inactive
CSc1cccc(NC(=O)C2CCCN(S(=O)(=O)c3ccc(F)cc3)C2)c1 (stereo not drawn)	MrgX1 antag -6.5 | MrgX1 ant reconf 67% | HEK293 Ca flux inactive | HEK293 Ca counter inactive | HEK293 Ca cntr2 inactive
O=C(O)c1ccc(NC2=C(Cl)C(=O)c3ccccc3C2=O)cc1	MrgX1 antag -18, RGS4 act -7.3 | MrgX1 ant reconf 14% | HEK293 Ca flux inactive | HEK293 Ca counter inactive | HEK293 Ca cntr2 inactive
CCCn1c(-c2nonc2N)nc2ccccc21	MrgX1 antag -8.34 | MrgX1 ant reconf inactive | HEK293 Ca flux inactive | HEK293 Ca counter inactive | HEK293 Ca cntr2 inactive
O=S(=O)(c1ccc2oc3ccc(S(=O)(=O)N4CCCCC4)cc3c2c1)N1CCCCC1	none (no result: Hep lipid drop)
O=C(Nc1ccc(C(=O)N2CCOCC2)cc1)c1cccs1	MrgX1 antag -7 (no result: Hep lipid drop) | MrgX1 ant reconf 75% | HEK293 Ca flux inactive | HEK293 Ca counter inactive | HEK293 Ca cntr2 inactive
O=C(CCc1ccccc1)NC1CCSC1=O (stereo not drawn)	MrgX1 antag -6.1 (no result: Hep lipid drop) | MrgX1 ant reconf inactive | HEK293 Ca flux inactive | HEK293 Ca counter inactive | HEK293 Ca cntr2 inactive
CCOC(=O)C1CCN(C(=O)c2sc3nc(-c4ccc(F)cc4)cn3c2C)CC1	MrgX1 antag -5.8 (no result: Hep lipid drop) | MrgX1 ant reconf inactive | HEK293 Ca flux inactive | HEK293 Ca counter inactive | HEK293 Ca cntr2 inactive
COc1ccccc1NC(=O)OCC#CCOC(=O)Nc1ccccc1OC	none
COc1ccc(Nc2cc(Nc3cc(OC)c(OC)c(OC)c3)ncn2)cc1	none (no result: Hep lipid drop)
CC(C)c1ccc(-n2cccc2/C=C2/C(=N)N3C=CSC3=NC2=O)cc1	none
O=C1[C@@H]2Cc3c([nH]c4ccccc34)CN2C(=O)CN1CCCO	none
CCc1nonc1NC(=O)c1oc2ccccc2c1C	none
Cc1ccccc1CSCCNS(C)(=O)=O	MrgX1 antag -5.3 | MrgX1 ant reconf inactive | HEK293 Ca flux inactive | HEK293 Ca counter inactive | HEK293 Ca cntr2 inactive
CCCNC(=O)N1CCC(C(=O)c2cccc(F)c2)CC1	MrgX1 antag -4.9 (no result: Hep lipid drop) | MrgX1 ant reconf inactive | HEK293 Ca flux inactive | HEK293 Ca counter inactive | HEK293 Ca cntr2 inactive
Cc1ccc(CNC(=O)N[C@@H](Cc2ccccc2)C(=O)O)cc1	MrgX1 antag -7.2 | MrgX1 ant reconf inactive | HEK293 Ca flux inactive | HEK293 Ca counter inactive | HEK293 Ca cntr2 inactive
O=C(N/N=C/c1sc(N2CCOCC2)nc1-c1ccccc1)c1ccccc1F	none
O=C1NC(=S)S/C1=C/c1ccc(N2CCOCC2)o1	none
CC(C)OC(=O)CSc1nc2c(c(C3CC=CCC3)c1C#N)CCC2 (stereo not drawn)	MrgX1 antag -6.2 (no result: Hep lipid drop) | MrgX1 ant reconf inactive | HEK293 Ca flux inactive | HEK293 Ca counter inactive | HEK293 Ca cntr2 inactive
CC(C)n1c(NCc2cc(Cl)ccc2O)nc2ccccc21	MrgX1 antag -7.07 (no result: Hep lipid drop) | MrgX1 ant reconf inactive | HEK293 Ca flux inactive | HEK293 Ca counter inactive | HEK293 Ca cntr2 inactive
O=C(Nc1cccnc1)c1ccc(COc2ccccc2Br)cc1	MrgX1 antag -7.4 | MrgX1 ant reconf inactive | HEK293 Ca flux inactive | HEK293 Ca counter inactive | HEK293 Ca cntr2 inactive
CCO[C@@H]1OC(C(=O)Nc2ccccc2)=C[C@H](c2ccc(Br)cc2)[C@H]1CCCO	MrgX1 antag -10 | MrgX1 ant reconf inactive | HEK293 Ca flux inactive | HEK293 Ca counter inactive | HEK293 Ca cntr2 inactive
CCOC(=O)CSc1nc(N)c(C#N)c(-c2ccc(OCC)cc2)c1C#N	none (no result: Hep lipid drop)
COc1cc(OC)cc(C(=O)NC(=S)Nc2ccc(NC(=O)c3ccco3)cc2)c1	MrgX1 antag -5.1 | MrgX1 ant reconf inactive | HEK293 Ca flux inactive | HEK293 Ca counter inactive | HEK293 Ca cntr2 inactive
CCN(CC(=O)Nc1ccc2c(c1)OCCO2)C(=O)/C=C/c1ccc(F)cc1	none
Cc1onc(-c2c(F)cccc2Cl)c1C(=O)Nc1nccs1	MrgX1 antag -4.6 | MrgX1 ant reconf inactive | HEK293 Ca flux inactive | HEK293 Ca counter inactive | HEK293 Ca cntr2 inactive
CCC(=O)N(CCc1ccccc1)Cc1cc2ccc(OC)cc2[nH]c1=O	none
O=C(Nc1ccc2nn(-c3ccccc3)nc2c1)c1cccnc1	MrgX1 antag -5.7 (no result: Hep lipid drop) | MrgX1 ant reconf 84% | HEK293 Ca flux inactive | HEK293 Ca counter inactive | HEK293 Ca cntr2 inactive
O=C(O)c1ccc2c(c1)SC1=NS(=O)(=O)CCN12	MrgX1 antag -14 | MrgX1 ant reconf inactive | HEK293 Ca flux inactive | HEK293 Ca counter inactive | HEK293 Ca cntr2 inactive
COc1ccc(-c2csc(NC(=O)Cc3cc(OC)c(OC)c(OC)c3)n2)cc1OC	none
CC(C)CC(C(=O)NCc1ccccn1)N1C(=O)c2ccccc2C1=O (stereo not drawn)	none (no result: Hep lipid drop)
CC1=C(C(N)=O)C(c2ccc(Cl)cc2)n2nc(CCCO)nc2N1 (stereo not drawn)	none
